Sampled rows, rich in hits. Any-hit rate of the full collection: about 3.4%.
ANO1 activ = activators or potentiators of mouse TMEM16A chloride channel; 340,000 tested, 0.3% active; AID 623877; Q8BHY3; B-score at 10 µM; HEK293 TMEM16A/YFP-H148Q/I152L, iodide quench fluorescence; hits give low values;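 active = fluorescence-ratio B-score plate-corrected deviation score at least 3 library SD below zero, with starting fluorescence score within 5 deviations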;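 also: channel opened by trigger with iodide after compound preincubation; score built on the fluorescence ratio of max minus min over baseline; more negative score means more quench and so TMEM16A activation or potentiation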
VIM-2 inhibitor = blocks Pseudomonas aeruginosa VIM-2 metallo-beta-lactamase | purified VIM-2, nitrocefin hydrolysis, epi-absorbance fluorescence | 290,000 tested, 0.89% active | inhibition, % at 5.6 µM;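 active = inhibition above the mean of all tested compounds plus 3 SD, cutoff set per screening run, cut at about 7.5% in these data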;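 also: red hydrolysis product quenches plate fluorescence so inhibitors raise well fluorescence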
CHT allo act = human CHT allosteric activation. 310,000 tested, 0.49% active. Q9GZV3. CHT-expressing cells, membrane potential dye, choline EC20; hits give high values; LV-AA mutant CHT in HEK293 cells. B-score at 10 µM;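 active = initial fluorescence not abnormally high and integrated response B-score, plate-corrected, over 3 SD above library mean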
Target sequence (Q9GZV3 whole entry, looked up): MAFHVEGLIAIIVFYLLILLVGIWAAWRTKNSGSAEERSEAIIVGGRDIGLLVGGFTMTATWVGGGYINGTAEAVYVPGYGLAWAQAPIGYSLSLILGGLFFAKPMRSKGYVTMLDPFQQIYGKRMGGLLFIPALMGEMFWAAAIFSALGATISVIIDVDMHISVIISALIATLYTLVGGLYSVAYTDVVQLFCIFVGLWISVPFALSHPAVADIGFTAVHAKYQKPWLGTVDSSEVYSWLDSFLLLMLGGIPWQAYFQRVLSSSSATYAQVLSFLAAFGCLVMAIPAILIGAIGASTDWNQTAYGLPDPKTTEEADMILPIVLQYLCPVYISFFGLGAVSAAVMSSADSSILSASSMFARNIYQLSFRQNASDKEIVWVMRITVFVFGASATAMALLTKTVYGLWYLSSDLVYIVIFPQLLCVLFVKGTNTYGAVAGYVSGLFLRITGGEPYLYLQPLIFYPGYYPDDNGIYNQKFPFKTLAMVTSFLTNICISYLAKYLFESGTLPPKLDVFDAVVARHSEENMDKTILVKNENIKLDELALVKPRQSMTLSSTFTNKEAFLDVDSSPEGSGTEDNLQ
IMP-1 inhibitor = blocks Pseudomonas aeruginosa IMP-1 metallo-beta-lactamase | purified IMP-1, nitrocefin hydrolysis, epi-absorbance fluorescence | inhibition, % at 5.6 µM | 290,000 tested, 0.45% active | AID 1556;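 active = inhibition above the mean plus 3 SD of all compounds in the same screening run, cut at about 4.5% in these data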
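System: purified recombinant IMP-1 beta-lactamase. Medium: Zinc- and detergent-supplemented HEPES buffer, pH 7.1. Compound: one 5.6 µM dose […]. Schedule: 15 min preincubation plus 25 min reaction at 25 °C. Technique: Epi-absorbance fluorescence, 480 nm excitation, 530 nm emission.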
CHT inh = human CHT choline transport inhibition. 310,000 tested, 0.86% active. B-score at 10 µM. CHT-expressing cells, membrane potential dye, choline response; hits give low values. Q9GZV3;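 active = B-score over 3 SD under the library average, and starting fluorescence ratio not unusually high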;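 also: choline stimulus applied at its EC90 after an EC20 pre-addition; B-score computed on integrated fluorescence ratio after choline addition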
ANO1 block = inhibitors of mouse TMEM16A calcium-activated chloride channel. 310,000 tested, 1.2% active. normalized B-score (activity score, 25-100; higher = stronger inhibition) at 10 µM. AID 588511. Q8BHY3. HEK293 TMEM16A/YFP iodide influx fluorescence, ionomycin;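 active = ratio plate-corrected score three or more library SD toward inhibition, starting fluorescence score within five deviations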;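 also: score derived from kinetic fluorescence span divided by baseline fluorescence per well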
Hits are given with their value; i = inactive; nt = not tested or not shown.

SMILES	ANO1 activ	VIM-2 inhibitor	CHT allo act	IMP-1 inhibitor	CHT inh	ANO1 block
NS(=O)(=O)c1ccc(N/N=C/c2ccc(C(=O)O)cc2)c([N+](=O)[O-])c1	i	i	i	i	i	i
O=C(NCC1CCCO1)c1ccc(NC(=O)c2cccc([N+](=O)[O-])c2)cc1 (stereo unspecified)	i	i	i	i	i	i
CC1CCCN(Cc2c(O)ccc3c2O/C(=C\c2ccco2)C3=O)C1 (stereo unspecified)	i	i	i	i	i	i
COC(=O)c1c(C)[nH]c(C)c1-c1ccc(C)cc1	i	i	i	i	i	i
Cn1c(C(=O)NC2CCCCC2)cc2c(=O)n(C)c3ccccc3c21	i	i	i	i	i	i
CCn1cc(CCCC(=O)NCc2ccc(OC)cc2)c2ccccc21	i	i	i	i	i	i
CC(C)Cn1c(CN2CCCCC2C)nc2c1c(=O)n(C)c(=O)n2C (stereo unspecified)	-8.15	i	i	i	i	i
CC(NC(=O)c1cc2cc(Br)ccc2oc1=N)c1ccccc1 (stereo unspecified)	i	i	i	i	i	25
O=C(CSc1ccc(Cl)cc1)NNC(=O)c1ccco1	i	i	i	i	i	i
Cc1cc(C)nc(SCC(=O)NC2CCCCC2C)n1 (stereo unspecified)	i	nt	i	nt	i	i
CSc1sc(-c2ccnc(SCC(=O)C(C)(C)C)n2)c2c1C(=O)CC(C)(C)C2	i	i	i	13.6	i	i
Cn1cc(S(=O)(=O)c2ccccc2)c(=O)c2cc(Cl)ccc21	i	i	i	i	i	i
CC1=CC(C)C(C(=O)O)C(C(=O)N2CCN(C)CC2)C1 (stereo unspecified)	i	9.3	i	i	i	i
O=C(c1nnsc1S(=O)c1ccc(Cl)cc1)N1CCOCC1 (stereo unspecified)	i	i	nt	i	nt	nt
CCOC(=O)c1cnc2c(Cl)c(Cl)ccc2c1NCCN1CCOCC1	i	7.7	i	i	i	i
COc1ccccc1C(=O)Nc1c2c(nn1-c1ccc(Cl)cc1)CS(=O)(=O)C2	i	i	i	10.5	i	i
c1ccc(Nc2ccnc(Nc3ccccc3)n2)cc1	i	i	i	i	i	25
CCCCC(=O)OCc1c(-c2ccccc2)ncc2ccccc12	i	nt	nt	nt	nt	nt
CN(C)c1ccc(/C=C/C(=O)c2cccnc2)cc1	i	i	i	7.8	i	i
CO/N=C/c1ccc(N2CCN(C(=O)c3ccc(F)cc3)CC2)c([N+](=O)[O-])c1	i	i	i	i	i	100
CCCC1(c2ccccc2)NC(=O)N(CC(=O)c2[nH]c(C)c(C(=O)OCC)c2C)C1=O (stereo unspecified)	i	i	i	i	-9.8	i
O=C(Nc1ccc(OCc2ccccc2)cc1)c1cccc([N+](=O)[O-])c1	i	i	i	i	i	i
CCN(CC(=O)NCc1ccc(F)cc1)C(=O)c1cccc(S(=O)(=O)N(C)c2ccc(OC)cc2)c1	i	nt	nt	nt	nt	nt
COc1ccccc1-c1nnc2sc(-c3cc4ccccc4o3)nn12	i	i	i	i	i	100
Cc1ccc(NC(=O)Cn2nnc(C(=O)Nc3ccc(F)c(Cl)c3)c2N)cc1	i	i	i	i	i	i
SMILES	ANO1 activ	VIM-2 inhibitor	CHT allo act	IMP-1 inhibitor	CHT inh	ANO1 block
COc1cccc(N2CCN(c3ncnc4c3[nH]c3ccccc34)CC2C)c1 (stereo unspecified)	nt	i	i	i	i	100
Cn1c(=O)[nH]c(=O)c2c1nc(NCCc1ccccc1)n2CC(O)COc1ccccc1 (stereo unspecified)	-51	i	i	i	i	i
CC(C)(C)OC(=O)C[C@H]1C/C=C\C[C@H](CC(=O)N(CCO)Cc2ccccc2)C(=O)N[C@@H](Cc2ccccc2)COC1=O	i	nt	nt	nt	nt	nt
O=C(CCN1C(=O)/C(=C\C=C\c2ccccc2)SC1=S)Nc1ccccc1C(=O)O	i	i	i	8.1	i	25
COC(=O)CCC(NS(=O)(=O)OCC(Cl)(Cl)Cl)c1ccccc1 (stereo unspecified)	i	i	i	i	i	i
CNc1ccccc(C(=O)/C=C/c2ccccc2OC)c1=O	i	i	i	i	i	i
O=C(Cn1c(=O)oc2ccccc21)Nc1ccc(S(=O)(=O)N2CCCCC2)cc1	-6.45	i	i	i	i	i
CCN(CC)c1ccc(C=Nc2ccc(OC)c(S(=O)(=O)N3CCOCC3)c2)c(O)c1	i	nt	nt	nt	nt	nt
O=C(c1nn2c(C(F)(F)F)cc(-c3ccccc3)nc2c1Cl)N1CCN2CCCC2C1 (stereo unspecified)	i	9.1	nt	i	nt	nt
C[C@H]1CN=C(Nc2ccccc2)N1CC1CCCCCC1	-6.73	i	i	i	i	i
CCSc1nnc(NC(=O)c2cccc(S(=O)(=O)N(C)c3ccc(C)cc3)c2)s1	i	i	i	i	i	25
CC(C)n1c(CNC(=O)c2ccccc2F)nnc1SCC(=O)c1ccc(F)cc1	i	nt	nt	nt	nt	nt

Assay outcomes deposited in PubChem by several laboratories.
